Experimental data from ChEMBL document CHEMBL1649147, “Antistaphylococcal activity of dihydrophthalazine antifolates, a family of novel antibacterial drugs” (2009).
Values after ≈ are worked out from the molar mass of the structure shown.

Columns and labels:
[1] = system: coagulase-negative staphylococci; assay: Antibacterial activity against methicillin-susceptible coagulase-negative staphylococci by agar dilution method
[2] = system: Staphylococcus aureus; assay: Antibacterial activity against methicillin-susceptible Staphylococcus aureus by agar dilution method; assay type: functional
In short: (§1)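 Agar dilution on Mueller-Hinton agar per CLSI guidelines. S. aureus ATCC 29213 and E. faecalis ATCC 29212 were run with each set, and test MICs were accepted only when the control strains fell within acceptable ranges.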

[3] = system: Staphylococcus aureus; assay: Antibacterial activity against methicillin-resistant and vancomycin-resistant Staphylococcus aureus VRS1 after 50 passages by agar dilution method; assay type: functional
In short: (§2)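 Daily serial passage for up to 50 days at 35°C for 24 h in 1 ml MHB. […] Each transfer used 10 µl from the tube nearest the MIC (1–2 dilutions below) with the same turbidity as the drug-free control. […] MICs were measured by agar dilution, with changes given as log2 steps.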

[4] = system: Staphylococcus aureus; assay: Antibacterial activity against methicillin-susceptible Staphylococcus aureus ATCC 29213 after 50 passages by agar dilution method; assay type: functional; conditions: ATCC29213
In short: as §2

[5] = system: Staphylococcus epidermidis; assay: Antibacterial activity against methicillin-resistant coagulase-negative Staphylococcus epidermidis 197 by broth macrodilution method; assay type: functional
[6] = system: Staphylococcus aureus; assay: Antibacterial activity against methicillin-resistant Staphylococcus aureus ATCC 43300 after 50 passages by agar dilution method; assay type: functional; conditions: ATCC43300
In short: (§3)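 Serial passage under drug. Inoculum was ~1 × 10^6 CFU/ml from overnight MHA growth, in 1 ml MHB at 35°C for 24 h. Drug ranged from 4 log2 steps above to 3 log2 steps below the MIC. […] MIC change is given as log2 steps.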

[7] = system: Staphylococcus epidermidis; assay: Antibacterial activity against methicillin-resistant, vancomycin-intermediate coagulase-negative Staphylococcus epidermidis 225 by agar dilution method; assay type: functional
In short: as §1

[8] = system: Staphylococcus aureus; assay: Antibacterial activity against methicillin-resistant Staphylococcus aureus by agar dilution method; assay type: functional
In short: as §1

[9] = system: Staphylococcus aureus; assay: Antibacterial activity against Tmp-susceptible coagulase-negative Staphylococcus aureus by agar dilution method; assay type: functional
In short: (§4)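 MICs by agar dilution on Mueller-Hinton agar following CLSI guidelines. S. aureus ATCC 29213 and E. faecalis ATCC 29212 were run as quality controls with each set, and test-strain MICs were kept only if control MICs fell within acceptable ranges.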

[10] = system: Staphylococcus epidermidis; assay: Antibacterial activity against methicillin-resistant, Linezolid non-susceptible coagulase-negative Staphylococcus epidermidis 345 by agar dilution method; assay type: functional
[11] = system: Staphylococcus epidermidis; assay: Antibacterial activity against methicillin-susceptible coagulase-negative Staphylococcus epidermidis 051 after 50 passages by agar dilution method; assay type: functional
In short: (§5)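 Daily serial passage for up to 50 days at 35°C for 24 h in 1 ml MHB. Each transfer used 10 µl from the tube nearest the MIC (1–2 dilutions below) with the same turbidity as the drug-free control. MICs were measured by agar dilution, with changes given as log2 steps.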

[12] = system: Staphylococcus epidermidis; assay: Antibacterial activity against methicillin-resistant coagulase-negative Staphylococcus epidermidis 345 by broth macrodilution method; assay type: functional
[13] = system: Staphylococcus epidermidis; assay: Antibacterial activity against methicillin-resistant, Linezolid non-susceptible coagulase-negative Staphylococcus epidermidis 345 after 50 passages by agar dilution method; assay type: functional
In short: as §5

[14] = system: Staphylococcus aureus; assay: Antibacterial activity against methicillin-resistant Staphylococcus aureus 145 after 50 passages by agar dilution method; assay type: functional
In short: as §3

[15] = system: Staphylococcus epidermidis; assay: Antibacterial activity against methicillin-susceptible coagulase-negative Staphylococcus epidermidis 057 by broth macrodilution method; assay type: functional
[16] = system: Staphylococcus epidermidis; assay: Antibacterial activity against methicillin-susceptible coagulase-negative Staphylococcus epidermidis 057 after 50 passages by agar dilution method; assay type: functional
In short: as §5

[17] = system: coagulase-negative staphylococci; assay: Antibacterial activity against Tmp-resistant coagulase-negative staphylococci by agar dilution method
[18] = system: coagulase-negative staphylococci; assay: Antibacterial activity against methicillin-resistant coagulase-negative staphylococci by agar dilution method
[19] = system: Staphylococcus epidermidis; assay: Antibacterial activity against methicillin-susceptible coagulase-negative Staphylococcus epidermidis 051 by broth macrodilution method; assay type: functional
[20] = system: Staphylococcus aureus; assay: Antibacterial activity against Tmp-susceptible Staphylococcus aureus by agar dilution method; assay type: functional
In short: as §4

[21] = system: Staphylococcus epidermidis; assay: Antibacterial activity against methicillin-resistant coagulase-negative Staphylococcus epidermidis 225 by broth macrodilution method; assay type: functional
[22] = system: Staphylococcus aureus; assay: Antibacterial activity against methicillin-susceptible, vancomycin-intermediate Staphylococcus aureus 505 after 50 passages by agar dilution method; assay type: functional
In short: as §2

[23] = system: Staphylococcus epidermidis; assay: Antibacterial activity against methicillin-resistant, vancomycin-intermediate coagulase-negative Staphylococcus epidermidis 225 after 50 passages by agar dilution method; assay type: functional
In short: as §2

[24] = system: Staphylococcus epidermidis; assay: Antibacterial activity against methicillin-resistant coagulase-negative Staphylococcus epidermidis 074 by broth macrodilution method; assay type: functional
[25] = system: coagulase-negative staphylococci; assay: Antibacterial activity against Tmp-susceptible coagulase-negative staphylococci by agar dilution method
[26] = system: Staphylococcus aureus; assay: Antibacterial activity against Tmp-resistant Staphylococcus aureus by agar dilution method; assay type: functional
In short: as §4

[27] = system: Staphylococcus epidermidis; assay: Antibacterial activity against methicillin-resistant coagulase-negative Staphylococcus epidermidis 197 after 50 passages by agar dilution method; assay type: functional
In short: as §5

[28] = system: Staphylococcus aureus; assay: Antibacterial activity against methicillin-resistant and vancomycin-resistant Staphylococcus aureus VRS1 by agar dilution method; assay type: functional
In short: as §1

[29] = system: Staphylococcus aureus; assay: Antibacterial activity against methicillin-resistant Staphylococcus aureus 507 by broth macrodilution method; assay type: functional
[30] = system: Staphylococcus aureus; assay: Antibacterial activity against methicillin-resistant Staphylococcus aureus 145 by broth macrodilution method; assay type: functional
[31] = system: Staphylococcus aureus; assay: Antibacterial activity against methicillin-susceptible Staphylococcus aureus ATCC 29213 by broth macrodilution method; assay type: functional; conditions: ATCC29213
[32] = system: Staphylococcus aureus; assay: Antibacterial activity against methicillin-resistant Staphylococcus aureus ATCC 43300 by broth macrodilution method; assay type: functional; conditions: ATCC43300
[33] = system: Staphylococcus aureus; assay: Antibacterial activity against vancomycin-resistant Staphylococcus aureus VRS1 by broth macrodilution method; assay type: functional
In short: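 Michigan VRSA strain, one of 12 staphylococci later used in time-kill studies. MIC was determined by broth macrodilution and reported in μg/ml.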

[34] = system: Staphylococcus aureus; assay: Antibacterial activity against methicillin-susceptible Staphylococcus aureus 505 by broth macrodilution method; assay type: functional
[35] = system: Staphylococcus aureus; assay: Antibacterial activity against methicillin-susceptible, vancomycin-intermediate Staphylococcus aureus 505 by broth macrodilution method; assay type: functional

CC(=O)NC[C@H]1CN(c2ccc(N3CCOCC3)c(F)c2)C(=O)O1 [LINEZOLID]
MIC [1]: 1 µg/mL (≈ 2.96 µM) | MIC90 [1]: 2 µg/mL (≈ 5.93 µM) | MIC50 [2]: 2 µg/mL (≈ 5.93 µM) | MIC90 [2]: 2 µg/mL (≈ 5.93 µM) | MIC [3]: 32 µg/mL (≈ 94.9 µM) | MIC [4]: 16 µg/mL (≈ 47.4 µM) | MIC [5]: 2 µg/mL (≈ 5.93 µM) | MIC [6]: 64 µg/mL (≈ 190 µM) | MIC [7]: 2 µg/mL (≈ 5.93 µM) | MIC50 [8]: 2 µg/mL (≈ 5.93 µM) | MIC90 [8]: 2 µg/mL (≈ 5.93 µM) | MIC [9]: 1 µg/mL (≈ 2.96 µM) | MIC [10]: 32 µg/mL (≈ 94.9 µM) | MIC [11]: 128 µg/mL (≈ 379 µM) | MIC [12]: 64 µg/mL (≈ 190 µM) | MIC [13]: 128 µg/mL (≈ 379 µM) | MIC [14]: 16 µg/mL (≈ 47.4 µM) | MIC [15]: 2 µg/mL (≈ 5.93 µM) | MIC [16]: 64 µg/mL (≈ 190 µM) | MIC50 [17]: 1 µg/mL (≈ 2.96 µM) | MIC90 [17]: 2 µg/mL (≈ 5.93 µM) | MIC50 [18]: 1 µg/mL (≈ 2.96 µM) | MIC90 [18]: 2 µg/mL (≈ 5.93 µM) | MIC [19]: 2 µg/mL (≈ 5.93 µM) | MIC50 [20]: 2 µg/mL (≈ 5.93 µM) | MIC90 [20]: 2 µg/mL (≈ 5.93 µM) | MIC [21]: 2 µg/mL (≈ 5.93 µM) | MIC [22]: 16 µg/mL (≈ 47.4 µM) | MIC [23]: 16 µg/mL (≈ 47.4 µM) | MIC [24]: 1 µg/mL (≈ 2.96 µM) | MIC50 [25]: 1 µg/mL (≈ 2.96 µM) | MIC90 [25]: 2 µg/mL (≈ 5.93 µM) | MIC [26]: 1 µg/mL (≈ 2.96 µM) | MIC50 [26]: 1 µg/mL (≈ 2.96 µM) | MIC90 [26]: 2 µg/mL (≈ 5.93 µM) | MIC [27]: 32 µg/mL (≈ 94.9 µM)

CN(C)c1ccc(O)c2c1C[C@H]1C[C@H]3[C@H](N(C)C)C(O)=C(C(N)=O)C(=O)[C@@]3(O)C(O)=C1C2=O [MINOCYCLINE]
MIC [28]: 0.5 µg/mL (≈ 1.09 µM) | MIC [29]: 2 µg/mL (≈ 4.37 µM) | MIC [1]: 0.125 µg/mL (≈ 0.273 µM) | MIC90 [1]: 0.5 µg/mL (≈ 1.09 µM) | MIC [30]: 4 µg/mL (≈ 8.74 µM) | MIC50 [2]: 0.125 µg/mL (≈ 0.273 µM) | MIC90 [2]: 0.25 µg/mL (≈ 0.546 µM) | MIC [31]: 0.125 µg/mL (≈ 0.273 µM) | MIC [3]: 2 µg/mL (≈ 4.37 µM) | MIC [4]: 2 µg/mL (≈ 4.37 µM) | MIC [5]: 0.125 µg/mL (≈ 0.273 µM) | MIC [6]: 1 µg/mL (≈ 2.19 µM) | MIC [7]: 0.125 µg/mL (≈ 0.273 µM) | MIC50 [8]: 0.125 µg/mL (≈ 0.273 µM) | MIC90 [8]: 2 µg/mL (≈ 4.37 µM) | MIC [9]: 0.06 µg/mL (≈ 0.131 µM) | MIC [10]: 0.5 µg/mL (≈ 1.09 µM) | MIC [32]: 0.125 µg/mL (≈ 0.273 µM) | MIC [11]: 4 µg/mL (≈ 8.74 µM) | MIC [12]: 0.25 µg/mL (≈ 0.546 µM) | MIC [13]: 1 µg/mL (≈ 2.19 µM) | MIC [14]: 8 µg/mL (≈ 17.5 µM) | MIC [15]: 0.5 µg/mL (≈ 1.09 µM) | MIC [16]: 2 µg/mL (≈ 4.37 µM) | MIC50 [17]: 0.5 µg/mL (≈ 1.09 µM) | MIC90 [17]: 0.5 µg/mL (≈ 1.09 µM) | MIC50 [18]: 0.25 µg/mL (≈ 0.546 µM) | MIC90 [18]: 1 µg/mL (≈ 2.19 µM) | MIC [33]: 1 µg/mL (≈ 2.19 µM) | MIC [34]: 0.125 µg/mL (≈ 0.273 µM) | MIC [19]: 0.125 µg/mL (≈ 0.273 µM) | MIC50 [20]: 0.125 µg/mL (≈ 0.273 µM) | MIC90 [20]: 0.25 µg/mL (≈ 0.546 µM) | MIC [21]: 0.125 µg/mL (≈ 0.273 µM) | MIC [22]: 1 µg/mL (≈ 2.19 µM) | MIC [23]: 1 µg/mL (≈ 2.19 µM) | MIC [24]: 0.25 µg/mL (≈ 0.546 µM) | MIC50 [25]: 0.125 µg/mL (≈ 0.273 µM) | MIC90 [25]: 1 µg/mL (≈ 2.19 µM) | MIC50 [26]: 0.25 µg/mL (≈ 0.546 µM) | MIC90 [26]: 8 µg/mL (≈ 17.5 µM) | MIC [27]: 2 µg/mL (≈ 4.37 µM) | MIC [35]: 0.125 µg/mL (≈ 0.273 µM)

CN[C@H](CC(C)C)C(=O)N[C@H]1C(=O)N[C@@H](CC(N)=O)C(=O)N[C@H]2C(=O)N[C@H]3C(=O)N[C@H](C(=O)N[C@H](C(=O)O)c4cc(O)cc(O)c4-c4cc3ccc4O)[C@H](O)c3ccc(c(Cl)c3)Oc3cc2cc(c3O[C@@H]2O[C@H](CO)[C@@H](O)[C@H](O)[C@H]2O[C@H]2C[C@](C)(N)[C@H](O)[C@H](C)O2)Oc2ccc(cc2Cl)[C@H]1O [VANCOMYCIN]
MIC [28]: > 32 µg/mL | MIC90 [1]: 2 µg/mL (≈ 1.38 µM) | MIC50 [2]: 1 µg/mL (≈ 0.69 µM) | MIC90 [2]: 2 µg/mL (≈ 1.38 µM) | MIC [7]: 8 µg/mL (≈ 5.52 µM) | MIC50 [8]: 1 µg/mL (≈ 0.69 µM) | MIC90 [8]: 2 µg/mL (≈ 1.38 µM) | MIC50 [17]: 2 µg/mL (≈ 1.38 µM) | MIC90 [17]: 2 µg/mL (≈ 1.38 µM) | MIC50 [18]: 2 µg/mL (≈ 1.38 µM) | MIC90 [18]: 2 µg/mL (≈ 1.38 µM) | MIC [33]: > 256 µg/mL | MIC50 [20]: 1 µg/mL (≈ 0.69 µM) | MIC90 [20]: 2 µg/mL (≈ 1.38 µM) | MIC [21]: 8 µg/mL (≈ 5.52 µM) | MIC [22]: 8 µg/mL (≈ 5.52 µM) | MIC [23]: 16 µg/mL (≈ 11 µM) | MIC50 [25]: 1 µg/mL (≈ 0.69 µM) | MIC90 [25]: 2 µg/mL (≈ 1.38 µM) | MIC50 [26]: 1 µg/mL (≈ 0.69 µM) | MIC90 [26]: 4 µg/mL (≈ 2.76 µM)
